Assay results from ChEMBL document CHEMBL1138815, “Synthesis, structure-activity relationships, and in vivo properties of 3,4-dihydro-1H-pyrido[2,3-b]pyrazin-2-ones as corticotropin-releasing factor-1 receptor antagonists” (J Med Chem, 2004).

Experiments:
[1] = target: T1, Corticotropin-releasing factor receptor 1 (Rattus norvegicus, UniProt P35353); experiment: (§1) Inhibition of [125I]ovine-CRF binding to corticotropin releasing factor receptor 1
T1 sequence (P35353 whole entry): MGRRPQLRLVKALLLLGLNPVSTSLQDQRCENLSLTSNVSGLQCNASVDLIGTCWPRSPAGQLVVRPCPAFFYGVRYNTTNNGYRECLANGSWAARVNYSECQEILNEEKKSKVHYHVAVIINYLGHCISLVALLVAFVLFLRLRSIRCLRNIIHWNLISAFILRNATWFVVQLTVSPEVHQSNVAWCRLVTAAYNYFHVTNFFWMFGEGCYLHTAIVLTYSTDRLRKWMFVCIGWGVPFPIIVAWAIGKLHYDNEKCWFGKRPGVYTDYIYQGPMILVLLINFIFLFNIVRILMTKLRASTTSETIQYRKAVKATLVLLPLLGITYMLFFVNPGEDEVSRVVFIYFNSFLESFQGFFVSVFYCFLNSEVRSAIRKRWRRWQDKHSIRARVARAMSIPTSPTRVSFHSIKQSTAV
In short: (§2)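 CRF1 source is rat frontal cortex membranes (25 µg/well), washed by homogenization and 32000g spins. Incubated with 150 pM [125I]ovine-CRF for 2 h at 21 °C in 50 mM Hepes pH 7.0 with MgCl2, EGTA, protease inhibitors, Triton X-100, bacitracin and ovalbumin. Separated by filtration on PEI-treated GF/B filters and gamma counted. Nonspecific binding defined with 1 µM DMP696.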

[2] = target: T2, Corticotropin-releasing factor receptor 1 (Rattus norvegicus) (UniProt P35353); experiment: Percent occupancy of corticotropin releasing factor receptor 1 in defensive withdrawal model in rats after oral administration; Dose 1 mg/kg; assay type: functional, organism-based; design: dose 1 mg/kg; settings: at 1 mg/kg
T2 sequence (whole entry): T1 sequence (P35353 whole entry)
In short: (§3)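 After oral dosing at 1, 3 or 10 mg/kg in the defensive withdrawal rats, CRF1 occupancy in parietal cortex measured by ex vivo autoradiography; n = 5.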

Rattus norvegicus [3] = experiment: Percent decrease in exit latency was determined in the defensive withdrawal model of rats after oral administration; Dose 3 mg/kg; assay type: functional
In short: (§4)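 Male Sprague–Dawley rats (180–300 g) dosed po at 1, 3 or 10 mg/kg in 0.25% methocel suspension, 1 h before testing. Each rat placed in a darkened chamber inside a brightly lit open field; latency to emerge timed. Result expressed as % decrease versus vehicle, n = 8 per dose.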

[4] = target: Cannabinoid receptor 1 (Homo sapiens) (UniProt P21554); experiment: Inhibition of Cannabinoid receptor 1 at 10 uM
Chain of Cannabinoid receptor 1 (Homo sapiens) (P21554 whole entry): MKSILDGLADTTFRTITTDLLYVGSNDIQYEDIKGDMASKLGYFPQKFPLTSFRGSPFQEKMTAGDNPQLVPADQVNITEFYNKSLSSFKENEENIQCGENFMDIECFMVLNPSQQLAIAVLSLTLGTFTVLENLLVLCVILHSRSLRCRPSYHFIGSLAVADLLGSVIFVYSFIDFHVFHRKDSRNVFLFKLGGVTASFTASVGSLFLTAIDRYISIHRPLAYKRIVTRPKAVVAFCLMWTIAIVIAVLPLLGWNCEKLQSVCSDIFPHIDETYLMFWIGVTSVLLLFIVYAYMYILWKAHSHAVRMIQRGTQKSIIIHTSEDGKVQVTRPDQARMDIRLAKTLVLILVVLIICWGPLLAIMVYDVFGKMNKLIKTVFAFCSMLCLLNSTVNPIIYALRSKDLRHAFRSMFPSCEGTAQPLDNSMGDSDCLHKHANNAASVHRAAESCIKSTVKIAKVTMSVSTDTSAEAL

[5] = Mean free plasma concentration was determined in the defensive withdrawal model of rats after oral administration; Dose 3 mg/kg; assay type: ADME, organism-based; design: dose 3 mg/kg, route oral; settings: rat, in vivo
[6] = Mean free plasma concentration was determined in the defensive withdrawal model of rats after oral administration; Dose 10 mg/kg; assay type: ADME, organism-based; design: dose 10 mg/kg, route oral; settings: rat, in vivo
[7] = Half life in Beagle dogs; assay type: ADME, Canis lupus familiaris; settings: dog, in vivo
In short: (§5)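 Beagle dogs dosed iv at 1.0 mg/kg (n = 2) in propylene glycol:water:N,N-dimethylacetamide 80:10:10, or po at 5.0 mg/kg (n = 2) in Labrafil:ethanol:Tween 80 85:10:5. Blood drawn by jugular venipuncture at 0–24 h (iv from 0.1 h, po from 0.5 h). Plasma stored at -20 °C, levels measured by LC/MS/MS.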

Rattus norvegicus [8] = experiment: Percent decrease in exit latency was determined in the defensive withdrawal model of rats after oral administration; Dose 10 mg/kg; assay type: functional; in short: as §4
[9] = Mean total plasma concentration was determined in the defensive withdrawal model of rats after oral administration; Dose 3 mg/kg; assay type: ADME, organism-based; design: dose 3 mg/kg, route oral; settings: rat, in vivo, read-out: Mean total plasma concentration
[10] = Volume of distribution in Beagle dogs; assay type: ADME, organism-based, Canis lupus familiaris; settings: dog, in vivo; in short: as §5
[11] = Clearance in Beagle dogs; assay type: ADME, organism-based, Canis lupus familiaris; settings: dog, in vivo; in short: as §5
[12] = Mean free plasma concentration was determined in the defensive withdrawal model of rats after oral administration; Dose 1 mg/kg; assay type: ADME, organism-based; design: dose 1 mg/kg, route oral; settings: rat, in vivo
[13] = Mean total plasma concentration was determined in the defensive withdrawal model of rats after oral administration; Dose 1 mg/kg; assay type: ADME, organism-based; design: dose 1 mg/kg, route oral; settings: rat, in vivo, read-out: Mean total plasma concentration
[14] = target: T3, Adenosine receptor A3 (Homo sapiens) (UniProt P0DMS8); experiment: Inhibition of Adenosine A3 receptor at 10 uM
T3 sequence (whole entry): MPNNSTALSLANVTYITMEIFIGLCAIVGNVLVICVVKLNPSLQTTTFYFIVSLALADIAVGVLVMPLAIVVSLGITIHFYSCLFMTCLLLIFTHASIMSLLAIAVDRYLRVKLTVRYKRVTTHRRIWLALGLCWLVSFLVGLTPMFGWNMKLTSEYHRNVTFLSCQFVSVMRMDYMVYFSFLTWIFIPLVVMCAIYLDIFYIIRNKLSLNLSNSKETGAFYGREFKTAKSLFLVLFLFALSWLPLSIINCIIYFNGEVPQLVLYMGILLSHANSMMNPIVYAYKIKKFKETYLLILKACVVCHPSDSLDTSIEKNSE

[15] = target: Vasopressin V1 receptor (Homo sapiens) (UniProt P37288+P47901); experiment: Inhibition of Vasopressin V1 receptor at 10 uM; assay type: protein assay
Chain of Vasopressin V1 receptor (Homo sapiens) (P37288 whole entry, looked up): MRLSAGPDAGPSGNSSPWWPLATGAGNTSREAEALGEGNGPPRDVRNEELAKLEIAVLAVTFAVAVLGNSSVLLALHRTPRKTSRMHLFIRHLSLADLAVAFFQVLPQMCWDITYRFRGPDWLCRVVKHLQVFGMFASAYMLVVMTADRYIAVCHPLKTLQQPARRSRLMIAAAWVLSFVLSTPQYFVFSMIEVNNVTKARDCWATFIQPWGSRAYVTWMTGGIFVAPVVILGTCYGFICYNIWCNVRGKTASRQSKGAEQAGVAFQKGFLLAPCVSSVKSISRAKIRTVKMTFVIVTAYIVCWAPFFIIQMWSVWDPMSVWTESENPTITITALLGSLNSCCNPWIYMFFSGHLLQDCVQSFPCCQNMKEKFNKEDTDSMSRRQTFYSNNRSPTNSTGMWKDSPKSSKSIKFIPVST
Chain of Vasopressin V1 receptor (Homo sapiens) (P47901 whole entry, looked up): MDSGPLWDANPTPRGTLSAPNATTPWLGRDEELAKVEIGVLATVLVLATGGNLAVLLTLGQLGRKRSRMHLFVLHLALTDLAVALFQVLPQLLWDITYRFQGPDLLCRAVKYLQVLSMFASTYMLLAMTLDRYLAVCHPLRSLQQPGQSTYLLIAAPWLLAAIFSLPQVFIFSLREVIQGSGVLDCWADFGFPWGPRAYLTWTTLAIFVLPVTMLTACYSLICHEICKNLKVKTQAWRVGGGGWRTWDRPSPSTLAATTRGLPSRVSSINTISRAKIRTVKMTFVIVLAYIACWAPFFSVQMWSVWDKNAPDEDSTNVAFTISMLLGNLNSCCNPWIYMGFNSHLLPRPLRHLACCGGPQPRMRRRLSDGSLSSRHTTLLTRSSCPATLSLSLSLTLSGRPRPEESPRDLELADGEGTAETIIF

[16] = target: Corticotropin releasing factor receptor (Rattus norvegicus, UniProt P47866+P35353); experiment: Inhibition of corticotropin releasing factor-induced ACTH release from rat pituitary cells; assay type: functional, cell-based; settings: pituitary gland cell
In short: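 Cultured rat pituitary cells stimulated with 0.3 nM CRF, with inhibition of ACTH release measured across a concentration range to give IC50; n = 3.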

Rattus norvegicus [17] = experiment: Percent decrease in exit latency was determined in the defensive withdrawal model of rats after oral administration; Dose 1 mg/kg; assay type: functional; in short: as §4
[18] = Bioavailability in Beagle dogs; assay type: ADME, organism-based, Canis lupus familiaris; settings: dog, in vivo, read-out: Bioavailabiility; in short: as §5
[19] = Mean total plasma concentration was determined in the defensive withdrawal model of rats after oral administration; Dose 10 mg/kg; assay type: ADME, organism-based; design: dose 10 mg/kg, route oral; settings: rat, in vivo, read-out: Mean total plasma concentration
[20] = target: T2, Corticotropin-releasing factor receptor 1 (Rattus norvegicus); experiment: Percent occupancy of corticotropin releasing factor receptor 1 in defensive withdrawal model in rats after oral administration; Dose 10 mg/kg; assay type: organism-based; design: dose 10 mg/kg; settings: at 10 mg/kg; in short: as §3
[21] = target: T2, Corticotropin-releasing factor receptor 1 (Rattus norvegicus); experiment: Percent occupancy of corticotropin releasing factor receptor 1 in defensive withdrawal model in rats after oral administration; Dose 3 mg/kg; assay type: organism-based; design: dose 3 mg/kg; settings: at 3 mg/kg; in short: as §3
[22] = target: T4, Corticotropin-releasing factor receptor 1 (Homo sapiens, UniProt P34998); experiment: as §1; in short: as §2
T4 sequence (P34998 whole entry): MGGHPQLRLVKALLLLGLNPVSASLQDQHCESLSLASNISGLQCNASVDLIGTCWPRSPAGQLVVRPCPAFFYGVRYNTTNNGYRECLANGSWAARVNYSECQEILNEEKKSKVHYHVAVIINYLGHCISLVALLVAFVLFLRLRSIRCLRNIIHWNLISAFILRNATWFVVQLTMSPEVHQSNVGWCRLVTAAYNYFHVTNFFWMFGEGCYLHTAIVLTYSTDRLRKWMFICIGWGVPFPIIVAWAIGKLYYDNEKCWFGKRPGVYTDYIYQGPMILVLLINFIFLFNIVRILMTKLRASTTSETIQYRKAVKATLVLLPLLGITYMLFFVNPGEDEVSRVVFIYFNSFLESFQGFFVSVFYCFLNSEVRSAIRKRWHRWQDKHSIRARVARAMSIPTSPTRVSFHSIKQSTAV

Row | IC50 [1] [nM] | SMILES | further results
1 | 92 | CCN(CCCC#N)c1cc(C)nc2c1NC(=O)CN2c1ccc(OC)cc1C | –
2 | 4.1 | CCN(CC1CCCO1)c1cc(C)nc2c1NC(=O)CN2c1ccc(C(C)C)cc1Br (stereo unspecified) | –
3 | 0.5 | CCCCN(CC)c1cc(C)nc2c1NC(=O)CN2c1cc(F)c(OC)cc1Cl | –
4 | 1.8 | CCCN(CC1CCC1)c1cc(C)nc2c1NC(=O)CN2c1ccc(C#N)cc1Cl | –
5 | 1.2 | CCCN(CCC)c1cc(C)nc2c1NC(=O)CN2c1ccc(C#N)cc1Cl | –
6 | 198 | CCC(CC)Nc1cc(C)nc2c1NC(=O)CN2c1ccc(Cl)cc1Cl | –
7 | 2.2 | CCCCN(CC)c1cc(C)nc2c1NC(=O)CN2c1ccc(C#N)cc1Cl | –
8 | 4.2 | CCCCN(CC)c1cc(C)nc2c1NC(=O)CN2c1ccc(OC)nc1C | –
9 | 126 | Cc1cc(N2CCOCC2)c2c(n1)N(c1ccc(C(C)C)cc1Br)CC(=O)N2 | –
10 | 49 | CCCCN(CC)c1cc(C)nc2c1NC(=O)CN2c1ccc(C(C)C)cc1 | –
11 | 0.91 | CCCCN(CC)c1cc(C)nc2c1NC(=O)CN2c1ccc(C(C)C)cc1Cl | –
12 | 10 | CCCCN(CC)c1cc(C)nc2c1NC(=O)CN2c1ccc(Cl)cc1C#N | –
13 | > 1000 | CCCCNc1cc(C)nc2c1NC(=O)CN2c1ccc(OC)cc1Cl | –

Continued, compound first:

Row | SMILES | IC50 [1] [nM] | further results
14 | CCN(c1cc(C)nc2c1NC(=O)CN2c1cc(F)c(OC)cc1Cl)C(C)C | 1.5 | –
15 | CCN(CCCS(C)(=O)=O)c1cc(C)nc2c1NC(=O)CN2c1ccc(C(C)C)cc1Br | 305 | –
16 | COCCN(CCOC)c1cc(C)nc2c1NC(=O)CN2c1ccc(C(C)C)cc1Cl | 18 | –
17 | CCCCN(CC)c1cc(C)nc2c1NC(=O)CN2c1ccc(OC)cc1Cl | 0.3 | –
18 | CCCCN(CC)c1cc(C)nc2c1NC(=O)CN2c1ccc(OC)nc1OC | 0.82 | Occupancy [2]: 17%; Decrease in exit latency (Rattus norvegicus [3]): 14%; inhibition [4]: 53%; Mean free plasma concentration [5]: 0.36 nM; Mean free plasma concentration [6]: 1.02 nM; T1/2 [7]: 27.6 h; Decrease in exit latency (Rattus norvegicus [8]): 81%; concentration [9]: 21.7 nM; Volume of distribution [10]: 40.6 L/kg; Clearance [11]: 27.8 mL/min/kg; Mean free plasma concentration [12]: 0.05 nM; concentration [13]: 3.1 nM; inhibition [14]: 49%; inhibition [15]: 47%; IC50 [16]: 38.7 nM; Decrease in exit latency (Rattus norvegicus [17]): 0%; bioavailability [18]: 24%; concentration [19]: 61.5 nM; Occupancy [20]: 59%; Occupancy [21]: 23%
19 | CCCCN(CC)c1cc(C)nc2c1NC(=O)CN2c1ccc(C(C)C)cc1Br | 0.7 | –
20 | CCCCN(CC)c1cc(C)nc2c1NC(=O)CN2c1ccccc1Br | 7.1 | –
21 | CCNc1cc(C)nc2c1NC(=O)CN2c1ccc(OC)cc1Cl | > 1000 | –
22 | CCCN(CCOC)c1cc(C)nc2c1NC(=O)CN2c1ccc(C(C)C)cc1Cl | 2.6 | –
23 | CCCCN(CC)c1cc(C)nc2c1NC(=O)CN2c1ccc(OC)cc1C | 0.92 | –
24 | CCCCN(CC)c1cc(C)nc2c1NC(=O)CN2c1c(Cl)cc(C#N)cc1Cl | 3.3 | –
25 | CCCCN(CC)c1cc(C)nc(N(CC)c2ccc(C(C)C)cc2Br)n1 | – | Ki [22]: 18 nM
26 | CCCCN(CC)c1cc(C)nc2c1NC(=O)CN2c1ccc(Cl)cc1Cl | 0.49 | –
